Data reported in ChEMBL document CHEMBL4219146, “Synthesis and Pharmacological Evaluation of Heterocyclic Carboxamides: Positive Allosteric Modulators of the M1 Muscarinic Acetylcholine Receptor with Weak Agonist Activity and Diverse Modulatory Profiles” (J Med Chem, 2018).
The source made the active and inactive calls. The rule behind the calls is not given here.

What was measured:
[1] = target: T1, Muscarinic acetylcholine receptor M1 (Homo sapiens) (UniProt P11229); assay: Intrinsic activity at human muscarinic acetylcholine receptor M1 expressed in flpIn-CHO cells assessed as induction of IP1 accumulation at 10 uM after 1 hr by HTRF assay relative to control; assay type: functional, cell-based
T1 sequence (whole entry): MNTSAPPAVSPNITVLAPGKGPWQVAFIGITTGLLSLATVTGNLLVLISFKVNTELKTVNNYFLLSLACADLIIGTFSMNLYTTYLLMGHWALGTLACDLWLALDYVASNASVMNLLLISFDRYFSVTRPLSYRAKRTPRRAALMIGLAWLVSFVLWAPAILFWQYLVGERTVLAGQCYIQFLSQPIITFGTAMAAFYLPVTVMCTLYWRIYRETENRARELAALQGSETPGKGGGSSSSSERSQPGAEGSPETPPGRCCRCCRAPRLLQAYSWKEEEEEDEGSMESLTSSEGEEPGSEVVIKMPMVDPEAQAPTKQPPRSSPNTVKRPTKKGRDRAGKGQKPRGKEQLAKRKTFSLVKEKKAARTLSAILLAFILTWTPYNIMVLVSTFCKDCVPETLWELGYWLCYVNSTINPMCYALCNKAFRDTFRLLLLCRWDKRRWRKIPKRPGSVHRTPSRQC
In short: (§1)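 FlpIn CHO-hM1 cells, 25,000/well, seeded overnight, then preincubated 1 h at 37 °C in HEPES stimulation buffer with 50 mM LiCl, pH 7.4. ACh concentration-response curves run ± 10 µM modulator for 1 h at 37 °C. IP1 read by HTRF (665/620 nm) from lysates, interpolated from a standard curve and normalized to the ACh maximum. ∆pEC50 and ∆baseline taken versus ACh alone. ≥3 experiments, in duplicate.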

[2] = target: T2, Muscarinic acetylcholine receptor M1 (Homo sapiens, UniProt P11229); assay: Positive allosteric modulation of human muscarinic acetylcholine receptor M1 expressed in CHO cells assessed as potentiation of acetylcholine-induced calcium mobilization preincubated for 2.5 mins followed by acetylcholine addition measured after 1 min by Fluo-4AM-based FLIPR assay; assay type: functional, cell-based
T2 sequence (P11229 whole entry): T1 sequence (whole entry)

[3] = target: T2, Muscarinic acetylcholine receptor M1; assay: Allosteric agonist at human muscarinic acetylcholine receptor M1 expressed in CHO cells assessed as induction of calcium mobilization after 2.5 mins by Fluo-4AM-based FLIPR assay; assay type: functional, cell-based
[4] = target: T1, Muscarinic acetylcholine receptor M1 (Homo sapiens); assay: Displacement of [3H]-NMS from human muscarinic acetylcholine receptor M1 […] after 5 hrs by liquid scintillation counting
[5] = target: T1, Muscarinic acetylcholine receptor M1 (Homo sapiens); assay: Allosteric agonist at human muscarinic acetylcholine receptor M1 expressed in CHO-NFAT cells assessed as induction of calcium mobilization after 4 mins by Fluo-4AM-based FLIPR assay; assay type: functional, cell-based
[6] = target: T1, Muscarinic acetylcholine receptor M1 (Homo sapiens); assay: Positive allosteric modulation of human muscarinic acetylcholine receptor M1 expressed in flpIn-CHO cells assessed as potentiation of acetylcholine-mediated IP1 accumulation at 10 uM measured after 1 hr by based HTRF assay relative to control; assay type: functional, cell-based; in short: as §1
[7] = target: T1, Muscarinic acetylcholine receptor M1 (Homo sapiens); assay: Displacement of [3H]-NMS from human muscarinic acetylcholine receptor M1 expressed in flpIn-CHO cell membranes after 5 hrs in presence of acetylcholine at EC20 by liquid scintillation counting
In short: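 Whole-cell binding in FlpIn CHO-hM1 cells, 50,000/well, plated overnight and PBS-washed. Modulator titrated with a fixed EC20 ACh plus 0.2 nM [3H]NMS for 5 h at room temperature in HEPES/NaCl/MgCl2 buffer, pH 7.4. 100 µM atropine defined nonspecific binding. Cells washed with ice-cold saline and counted by scintillation. Data fitted to the allosteric ternary complex model.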

Row | SMILES | Intrinsic activity [1] | Activity [6] | other results
1 | Cn1cc(-c2ccc(Cn3cc(C(=O)N[C@H]4CCC[C@@H]4O)c4ncccc43)cc2)cn1 | Active | – | –
2 | Cn1cc(-c2ccc(Cn3cc(C(=O)N[C@@H]4CCCC[C@H]4O)c4c(F)cc(F)cc43)cn2)cn1 | – | – | EC50 [2]: 210 nM; EC50 [3]: 4800 nM
3 | Cn1cc(-c2ccc(Cn3cc(C(=O)N[C@H]4CCCO[C@@H]4O)c4ncccc43)cc2)cn1 | Active | – | –
4 | COc1ccc(Cn2cc(C(=O)O)c(=O)c3ccccc32)cc1 | – | – | pKb [4]: 5.48; Intrinsic activity [5]: 2.09; log(IA) [5]: 0.32
5 | Cn1cc(-c2ccc(Cn3cc(C(=O)N[C@H]4CCCC[C@@H]4N)c4ncccc43)cc2)cn1 | – | Active | –
6 | Cn1cc(-c2ccc(Cn3cc(C(=O)NC4CCC(=O)CC4)c4ncccc43)cc2)cn1 | Active | – | –
7 | Cn1cc(-c2ccc(Cn3cc(C(=O)N[C@H]4CCOC[C@@H]4O)c4ncccc43)cc2)cn1 | Active | – | –
8 | Cn1cc(-c2ccc(Cn3cc(C(=O)N[C@H]4CCCC[C@@H]4O)c4c(F)cccc43)cc2)cn1 | Active | Active | –
9 | Cn1cc(-c2ccc(Cn3cc(C(=O)N4CCN(C(=O)OC(C)(C)C)CC4)c4ncccc43)cc2)cn1 | – | inactive | –
10 | Cn1cc(-c2ccc(Cn3cc(C(=O)Nc4ccccc4O)c4ncccc43)cc2)cn1 | 14% | inactive | –
11 | Cn1cc(-c2ccc(Cn3cc(C(=O)N4CCNCC4)c4ncccc43)cc2)cn1 | Active | – | –
12 | Cn1cc(-c2ccc(Cn3cc(C(N)=O)c4ncccc43)cc2)cn1 | – | Active | –
13 | Cn1cc(-c2ccc(Cn3cc(C(=O)NC4CCNCC4)c4ncccc43)cc2)cn1 | Active | – | –
14 | CNC(=O)c1cn(Cc2ccc(-c3cnn(C)c3)cc2)c2cccnc12 | – | Active | –
15 | Cn1cc(-c2ccc(Cn3ccc(C(=O)N[C@H]4CCCC[C@@H]4O)c3)cc2)cn1 | 3.31 | – | pKb [7]: 4.19; log(IA) [1]: 0.52; fold change (FC) [6]: 7
16 | Cn1cc(-c2ccc(Cn3cc(C(=O)NC4CCOCC4)c4ncccc43)cc2)cn1 | Active | – | –

Row | SMILES | Intrinsic activity [1] | Activity [6] | other results
17 | Cn1cc(-c2ccc(Cn3cc(C(=O)N4CCCCC4)c4ncccc43)cc2)cn1 | inactive | inactive | –
18 | CN(C)C(=O)c1cn(Cc2ccc(-c3cnn(C)c3)cc2)c2cccnc12 | inactive | Active | –
19 | CCN(CC)C(=O)c1cn(Cc2ccc(-c3cnn(C)c3)cc2)c2cccnc12 | 0 | – | pKb [7]: 4.43
20 | O=C(O)c1ccc(Cn2cc(C(=O)N[C@H]3CCCC[C@@H]3O)c3ncccc32)cc1 | 2.88 | – | pKb [7]: 4.63; log(IA) [1]: 0.46
21 | Cn1cc(-c2ccc(Cn3cc(C(=O)Nc4ccccc4)c4ncccc43)cc2)cn1 | 73% | – | –
22 | CCNC(=O)c1cn(Cc2ccc(-c3cnn(C)c3)cc2)c2cccnc12 | 3.63 | – | pKb [7]: 4.61; log(IA) [1]: 0.56
23 | Cn1cc(-c2ccc(Cn3cc(C(=O)N[C@H]4CCCC[C@@H]4O)c4ccccc43)cc2)cn1 | Active | Active | –
24 | Cc1cnc(C(=O)N[C@@H]2CCOC[C@H]2O)cc1Cc1ccc(-c2cscn2)cc1 | – | – | pKb [4]: 6.2
25 | Cn1cc(-c2ccc(Cn3nc(C(=O)N[C@H]4CCCC[C@@H]4O)c4ccccc43)cc2)cn1 | Active | Active | –
26 | CN(C(=O)c1cn(Cc2ccc(-c3cnn(C)c3)cc2)c2cccnc12)C1CCCCC1 | 0.57 | – | pKb [7]: 4.91; log(IA) [1]: -0.24
27 | Cn1cc(-c2ccc(Cn3cc(C(=O)NC4CCCCC4)c4ncccc43)cc2)cn1 | Active | – | –
28 | Cn1cc(-c2ccc(Cn3cc(C(=O)N[C@H]4CCCC[C@@H]4O)c4c(Cl)cccc43)cc2)cn1 | Active | Active | –
29 | Cn1cc(-c2ccc(Cn3cc(C(=O)N[C@H]4CC[C@H](O)CC4)c4ncccc43)cc2)cn1 | Active | – | –
30 | Cn1cc(-c2ccc(Cn3cc(C(=O)N4CCCC4)c4ncccc43)cc2)cn1 | inactive | Active | –
31 | Cn1cc(-c2ccc(Cn3cc(C(=O)N[C@H]4CCCC[C@@H]4O)c4ncccc43)cc2)cn1 | 22.9 | Active | log(IA) [1]: 1.36; pKb [4]: 5.92
